An excerpt weighted towards active compounds, which were near 1.7% of everything screened.
CAL PDZ FP-1 = blocks peptide binding to the human CAL PDZ domain; inhibition, % at 24.9 µM; 300,000 compounds, 0.92% hits; purified CAL PDZ, TMR-peptide fluorescence polarization, 1 h; AID 602252;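 active = mean inhibition of at least 30% with at least half of replicates also reaching 30%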;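 note: 0% = DMSO neutral control and 100% = excess unlabeled competitor peptide PRC23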
miR122 inh = blocks miR-122 activity in Huh7 sensor cells; Huh7 miR-122 Renilla luciferase sensor, 48 h; neutral wells = 0, positive control = 100; activation (reporter increase), % at 12.5 µM; 340,000 compounds, 0.3% hits; AID 602342;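 active = mean replicate activation score at least 90 and every replicate individually at or above 90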;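 note: higher luciferase means less miR-122 activity so hits act as miR-122 inhibitors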
F508del corr = CFTR F508del correction in bronchial cells | CFBE cells, YFP halide quenching; stimulated with forskolin plus potentiator P3; % fluorescence drop versus neutral controls | activity (quench increase), % at 7.58 µM | 350,000 compounds, 0.36% hits | AID 720511;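 active = mean added fluorescence quench of at least 8% versus neutral control, with both replicates also reaching 8%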;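 note: cells transiently co-express mutant CFTR-F508del with the halide-sensitive YFP; corrector assay measuring rescue of mutant channel to the surface after 24 h compound exposure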
CAL PDZ FP-2 = blocks peptide binding to human CAL PDZ domain | purified CAL PDZ, TMR-peptide fluorescence polarization, 1 h | 330,000 compounds, 0.02% hits | Q9HD26 | AID 504414 | inhibition, % at 20 µM;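 active = highest replicate inhibition of at least 40%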;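 note: plate controls were DMSO neutral control wells for no effect and unlabeled competitor peptide control wells for full effect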
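Material – purified CerCALP PDZ construct · Detection – FP readout, S and P plane fluorescence · Measure – percent inhibition from loss of millipolarization · Controls – unlabelled peptide for full inhibition, DMSO wells as neutral · Probe or stimulus – TMR-labelled reporter peptide T*-PRC34 bound in PDZ groove · Times – 1 h at RT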
ARNT TACC3 PPI = disruptors of human ARNT/TACC3 interaction | Q9Y6A5 | AlphaScreen His-ARNT PAS-B/GST-TACC3 binding, luminescence; TACC3 fragment carries E629A point mutation | inhibition, % at 9.99 µM | 390,000 compounds, 0.66% hits | AID 623870;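 active = mean inhibition of replicates at least 50% and at least half of replicates each reaching 50%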;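 note: 0% = complete ARNT plus TACC3 wells and 100% = ARNT alone without TACC3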
PGC1a acetyl inh = PGC1a acetylation modulation, inhibitor mode. inhibition, % at 15.6 µM. 350,000 compounds, 0.17% hits. U2OS PGC1a acetylation, AlphaScreen anti-acetyl-lysine; with virally co-expressed GCN5 acetyltransferase;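 active = every replicate shows inhibition of at least 40%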;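 note: 0% = neutral control wells and 100% = positive control wells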
* marks the source's active call; other numbers are inactive results; . = no result given; + = active, no number; [ ] = another dose, or the depositor's remark.

SMILES | CAL PDZ FP-1 | miR122 inh | F508del corr | CAL PDZ FP-2 | ARNT TACC3 PPI | PGC1a acetyl inh
C[C@H](CO)N1C[C@H](C)[C@@H](CN(C)Cc2ccc(Oc3ccccc3)cc2)Oc2ccc(NC(=O)Nc3cccc4ccccc34)cc2CC1=O | . | -6[16.7 µM] | 0 | . | 76* | -12
C[C@H](CO)N1C[C@H](C)[C@H](CN(C)Cc2ccc(C(F)(F)F)cc2)Oc2c(NC(=O)Nc3ccccc3)cccc2C1=O | . | 26[16.7 µM] | 1 | . | 0 | .
CO[C@@H]1CN(C)C(=O)c2ccc(NC(C)=O)cc2OC[C@@H](C)N(C(=O)Cc2cccnc2)C[C@H]1C | . | . | -1 | . | -27 | 5
C[C@H]1CN([C@@H](C)CO)C(=O)c2cc(C#CCN(C)C)cnc2O[C@@H]1CN(C)C(=O)Cc1cccnc1 | . | 10[16.7 µM] | -2 | . | 0 | -7
Cc1ccc2nc(Cl)c(/C=N/Nc3nc(C)cc(C)n3)c(=O)n2c1 | -2 | 1 | 2 | -1 | 46* | 10
C[C@@H]1CN([C@H](C)CO)C(=O)c2cc(C#CCN(C)C)cnc2O[C@@H]1CN(C)Cc1ccccc1F | . | 0[16.7 µM] | . | . | 7 | -10
COc1ccc(S(=O)(=O)Nc2cccc3c2O[C@@H](CN(C)S(=O)(=O)c2cccs2)[C@H](C)CN([C@H](C)CO)C3=O)cc1 | . | 0[16.7 µM] | 2 | . | -5 | 0
CCc1nnc(NC(=O)c2ccc(NS(=O)(=O)c3ccccc3)cc2)s1 | -1 | 212* | . | 0 | -4 | -36
c1ccc(-c2nnc(-c3ccccn3)c(-c3ccccn3)n2)nc1 | . | 1 | -2 | . | . | 1
CCC(=O)Nc1ccc2c(c1)C(=O)N(C)C[C@@H](OC)[C@@H](C)CN(Cc1cccnc1)[C@H](C)CO2 | . | -1[16.7 µM] | -1 | . | -8 | 1
O=C(/C=C/c1ccco1)Nc1ccc(-c2nc3ccccc3[nH]2)cc1 | -4 | 101* | . | -2 | 0 | -16
COc1ccc(NC2CCCN(C(=O)CCOc3ccccc3)C2)cc1 (stereo not given) | -5 | 9 | 0 | -1 | 10 | 8
CCNc1nc(NCC)nc(C(=O)NN)n1 | 11 | 3 | . | . | 75* | -8
OCC1OC(n2cnc3c(NCc4ccccc4O)ncnc32)C(O)C1O (stereo not given) | -4 | 572* | -1 | -3 | -11 | -16
Cc1cccc(C(=O)N/N=C/c2ccccn2)c1 | -4 | . | . | 0 | 54* | .
COc1cc([N+](=O)[O-])cc(/C=N/NC(=O)c2ccc(C)nc2)c1O | 3 | . | . | -1 | 65* | 3
COc1ccc(OC)c(NC(=O)CSc2nn3c(=O)c(C)nnc3s2)c1 | 0 | . | -2 | 0 | 69* | .
COc1cccc(-c2cnc3c(c2)C(=O)N([C@H](C)CO)C[C@H](C)[C@@H](CN(C)Cc2ccncc2)O3)c1 | . | 8[16.7 µM] | -2 | . | -6 | -7
O=C1NC(=O)/C(=C\c2ccc(O)cc2O)S1 | 52* | . | -4 | 0 | 3 | .
CC(C)CNC(=O)CSc1ccc(S(=O)(=O)N2CCN(C)CC2)cn1 | 39* | 0 | 1 | 0 | -10 | 8
COc1ccc(NC(=O)Nc2ccc3c(c2)C(=O)N([C@H](C)CO)C[C@H](C)[C@H](CN(C)C(=O)C2CCCCC2)OCCCC[C@@H](C)O3)cc1 | . | -5[16.7 µM] | 1 | . | -3 | 3
O=C(O)Cn1c(-c2ccccc2)nc2ccccc21 | -4 | -3 | . | . | -2 | -2
COC(=O)C1(C(F)(F)F)N=C(N(C)C)OC(N(C)C)=N1 | 42* | 4 | . | -2 | -4 | -3
CO[C@H]1CN(C)C(=O)c2cc(NC(=O)c3ccccc3)ccc2OC[C@H](C)N(CC2CC2)C[C@@H]1C | . | 0[16.7 µM] | 1 | . | -7 | -2
CNC(=S)Nc1ccc(N2CCCC2)c(S(=O)(=O)Nc2ccc(OC)cc2)c1 | -3 | 109* | 0 | 1 | 2 | .
SMILES | CAL PDZ FP-1 | miR122 inh | F508del corr | CAL PDZ FP-2 | ARNT TACC3 PPI | PGC1a acetyl inh
C[C@H]1CN([C@@H](C)CO)C(=O)c2cc(NC(=O)CCN3CCOCC3)ccc2O[C@H]1CN(C)C | . | 1[16.7 µM] | 0 | . | -3 | -4
C[C@@H]1CN([C@H](C)CO)C(=O)c2cc(N(C)C)ccc2O[C@@H]1CN(C)Cc1ccc(C(=O)Nc2ccccc2N)cc1 | . | 220*[16.7 µM] | 9.2* | . | . | 7
Cc1cc(C)c(Nc2cc(S(=O)(=O)O)c(N)c3c2C(=O)c2ccccc2C3=O)c(C)c1 | 1 | . | . | 3 | 55* | .
O=C1NN(c2cccc(Br)c2)C(=O)/C1=C\c1ccc(O)cc1 | 10 | . | 8.6* | 0 | 2 | .
COc1ccccc1CN(C)C(=O)c1cc(-c2cc(OC)c(OC)c(OC)c2)nc2ccccc12 | 58* | . | -1 | -2 | -2 | .
O=Cc1cn[nH]c1-c1cccc([N+](=O)[O-])c1 | -1 | . | . | -1 | . | .
Cc1noc(C)c1NC(=O)N(C)C[C@@H]1Oc2c(NC(=O)c3ccc(-c4nccs4)cc3)cccc2C(=O)N([C@H](C)CO)C[C@H]1C | . | -5[16.7 µM] | 2 | . | 31* | -1
C=CCN1c2ccccc2[C@]23C[C@@H](C(=O)OC)N(C(=O)c4cccs4)C2=NC(C(=O)OC)=C(C(=O)OC)[C@H]13 | -1 | 0 | 8.0* | -1 | 5 | .
COc1cccc(OC)c1C(=O)NNC(=O)c1ccc(F)cc1 | 68* | . | 2 | -1 | 4 | -4
O=S(=O)(Nc1cccc2ncccc12)c1cccs1 | -1 | 234* | . | -1 | 58* | -47
COCCNC(=O)C[C@H]1C[C@@H]2c3cc(NC(=O)COC)ccc3O[C@@H]2[C@H](CO)O1 | . | 0[16.7 µM] | 2 | . | -3 | 10
CCOC(=O)c1cnc[nH]c1=O | 10 | . | 1 | 1 | 6 | -2
COc1ccc(C(=O)C[n+]2cccc(Br)c2)cc1 | 32* | . | -1 | 0 | 13 | .
CC1(c2ccc3c(c2)OCO3)NC(=O)N(CC(=O)Nc2ccccc2[N+](=O)[O-])C1=O (stereo not given) | 46* | -10 | -1 | -1 | -3 | -4
COc1ccccc1NC(=O)N1C[C@H]2[C@@H](c3ccccc31)[C@@H](CO)N2CC1CCCC1 | . | -17[16.7 µM] | 2 | . | 0 | 7
CCCc1nc2ccccc2c(C(=O)OCC(=O)NCc2ccc3c(c2)OCO3)c1CC | -1 | . | 9.0* | -2 | . | .
C[C@H](CO)N1C[C@H](C)[C@@H](CN(C)S(=O)(=O)c2ccc(F)cc2)Oc2c(NC(=O)c3cnccn3)cccc2C1=O | . | 4[16.7 µM] | -3 | . | . | 10
O=C(C[C@H]1CC[C@H](NC(=O)Nc2ccccc2)[C@@H](CO)O1)NCc1cccc(F)c1 | . | . | -2 | . | 0 | -1
COCCNC(=O)[C@H]1[C@H](CO)[C@H]2Cn3c(ccc(-c4ccccc4)c3=O)[C@@H]1N2C(=O)NC(C)C | . | -4[16.7 µM] | 1 | . | -1 | .
Cc1ccc(-c2cc(C(F)F)n3ncc(C(=O)N4CCCc5ccccc54)c3n2)cc1 | -9 | -2 | . | . | 2 | -9
O=C1C=CC(O)(c2cc(=O)c3c(O)cc(O)cc3o2)C=C1 | -5 | . | 17* | 0 | 15 | .
C[C@@H]1CN([C@@H](C)CO)C(=O)Cc2cc(NC(=O)Nc3ccc(F)cc3)ccc2O[C@@H]1CN(C)Cc1ccc(C(=O)Nc2ccccc2N)cc1 | . | -5[16.7 µM] | -4 | . | . | -9

Source: PubChem
